Sequences and labels used below:
B1: tRNA (parent)
chain: CUCUCGGUAGCCAAGUUGGUUUAAGGCGCAAGACUUUAAUUUAUCACUACGAAAUCUUGAGAUCGGGCGUUCGACUCGCCCCCGGGAGAUUUUUUCCUCGAGCAA

Consider 27 variants from the RNAGym collection of RNA variant scans (doi:10.1101/gad.245936.114).

Fewer inactive variants are shown than the library holds.

The data set covers variants of B1. The experiment in a line: nonsense suppression (GFP-seq) (ratio to wild type); higher = more function; SUP4oc tRNA, yeast GFP reporter sort-seq. An outline of the steps:
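Raffinose/galactose medium with 80 mg/L adenine was used to grow yeast carrying genome-integrated tRNA variants (~3% random-mutation library), RFP, and a galactose-driven GFP ochre reporter. Cells went into GFP/RFP bins, which were Illumina-sequenced, and variants with ≥100 reads and ≥30 cells were scored. Nonsense suppression (GFPSEQ) is the per-bin median GFP/RFP weighted by estimated cell share and expressed relative to the unmutated parent tRNA.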
Turning to CUCUCGGUAGCUAAGUUGGUUUAAGGCGCAAGACUUUAAUUUAUCACUACGAAAUCUUGAGAUCGGGCGUUCGACUCACCCCCGGGAGAUUUUUUCCUCGAGCAA [C12U G78A], the nonsense suppression was 0.0268.

Turning to CUCUCGGUAGCUAAGUUGGUUUAAAGCGCAAGACUUUAAUUUAUCACUACGAAAUCUUGACAUCGGGCGUUCGACUCGCCCCCGGGAGAUUUUUUCCUCGAGCAA [C12U G25A G61C], the nonsense suppression came out at 0.823.

As for CUCUCGGUAGCUAAGUUGGUUUAAGGCGCAAGACUUUAAUUUAUCACUACGAAAUCUUGAGAUCGGGCGUUCGACUCGCCCUCGGGAGAUUUUUUCCUCGAGCAA [C12U C82U], the nonsense suppression is 0.32.

For CUCUCGGUAGCUAAGUUGGUUUAAGGCGCAAGACUUUAAUUUAUCACUACGAAAUCUUGAGAUCGGGCGUUCGACUCGCCCCCGGGAUAUUUUUUCCUCGAGCAA [C12U G88U], the nonsense suppression is 0.0717.

Regarding CUCUCGGUAGCCCAGUUGGUUUAAGGCGCAAGUCUUUAAUUUAUCACUACGAAAUCUUGAGAUCGGGCGUUCGACUCGCCCCCGGGAGAUUUUUUCCUCGAGCAA [A13C A33U], the nonsense suppression worked out at 0.0508.

For CUCUCGGUAGCUAAGUUGGUUUAAGGCGCAAGACUUUAAUUUAUCACUACGAAAUCUUGAGAUCGGGCGUUCGACUCUCCCCCCGGAGAUUUUUUCCUCGAGCAA [C12U G78U G84C], the nonsense suppression is at most 0.026.

Consider CUCUCGGUAGCUAAGUUGGUUUAAGGCGCAAGACUUUAAUUUAUCACUACGAAACCUUGAGAUCGGGCGUUCGACUCGCCCCCGGGAGAUUUUUUCCUCGAGCAA [C12U U55C], for which the nonsense suppression came out at 0.0665.

CUCUCGGUAGCCCAGUUGGUUUAAGGCGCAAGACUUUAAUUUAUCACUACGAAAUCUUGCGAUCGGGCGUUCGACUCGCCCCCGGGAGAUUUUUUCCUCGAGCAA [A13C A60C]: the nonsense suppression worked out at 0.29.

CUCUCGGUAGCCCAGUUGGUUUAAGGCGCAAGACUUUAAUUUAUCACUACGAAAUCUUGUGAUCGGGCGUUCGACUCGCCCCCGGGAGAUUUUUUCCUCGAGCAA [A13C A60U]: the nonsense suppression stood at 1.07.

Turning to CUCUCGGUAGCCCAGUUGGUUUAAGGCGCAAGACUUUAAUUUAUCACUACGAAAUCUUGGGAUCGGGCGUUCGACUCGCCCCCGGGAGAUUUUUUCCUCGAGCAA [A13C A60G], the nonsense suppression was found to be 0.392.

In the case of CUCUCGGUAGCUAAGUUGGUUUAAGGCGCAAGACUUUAAUUUAUCACUACGAAAUCUUGAGAUCGGGCGUUCGAGUCGCCCCCGGGAGAUUUUUUCCUCGAGCAA [C12U C75G], the nonsense suppression is 1.23.

With CUCUCGGUAGCUAAGUUGGUUUAAGGCGCAAGACUUUAAUUUAUCACUACGAAAUCUUGAUAUCGGGCGUUCGACUCGCCCCCGGGAGAUUUUUUCCUCGAGCAA [C12U G61U], the nonsense suppression amounted to 0.248.

Turning to CUCUCGGUAGCUAAGUUGUUUUAAGGCGCAAGACUUUAAUUUAUCACUACGAAAUCCUGAGAUCGGGCGUUCGACUAGCCCCCGGGAGUUUUUUUCCUCGAGCAA [C12U G19U U57C C77A A89U], the nonsense suppression was at most 0.026.

In the case of CUCUCGGUAGCCCAGUUGGUUUAAGGCGCGAGACUUUAAUUUAUCACUACGAAAUCUUGAGAUCGGGCGUUCGACUCGCCCCCGGGAGAUUUUUUCCUCGAGCAA [A13C A30G], the nonsense suppression was 0.892.

Consider CUCUCGGUAGCUAAGUUGGUUUAAGGCGCAAGACUUUAAUUUAUCACUACGAAAUCUUGAGAUCGGGCGUUCGACUCGUCCCCGGGAGAUUUUUUCCUCGAGCAA [C12U C79U], for which the nonsense suppression was 0.205.

For the variant CUCUCGGUAGCUAAGUUGGUUUAAGGCACAAGACUUUAAUUUAUCACUACGAAAUCUUGAGAUCGGGCGUUCGACUCGCCCCCGGGAGAUUUUUUCCUCGAGCAA [C12U G28A], the nonsense suppression is 0.51.

As to CUCUCGGUAGCUAAGUUGGUUUAAGGCUCAAGACUUUAAUUUAUCACUACGAAAUCUUGAGAUCGGGCGUUCGACUCGCCCCCGGGAGAUUUUUUCCUCGAGCAA [C12U G28U], the nonsense suppression was 0.0705.

In the case of CUCUCGGUAGCUAAGGUGGUUUAAGGCGCAAGACUUUAAUUUAUCACUACGAAAUCUUGAGAUCGGGCGUUCGACUCGCCCCCGGGAGAUUUUUUCCUCGAGCAA [C12U U16G], the nonsense suppression was 0.785.

Take CUCUCGGUAGCUAAGCUGGUUUAAGGCGCAAGACUUUAAUUUAUCACUACGAAAUCUUGAGAUCGGGCGUUCGACUCGCCCCCGGGAGAUUUUUUCCUCGAGCAA [C12U U16C]: the nonsense suppression worked out at 0.853.

CUCUCGGUAGCUAAGCUGGUUUAAGGCACAAGACUUUAAUUUAUCACUACGAAAUCUUGAGAUCGGGCGUUCGACUCGCCCCCGGGAGAUUUUUUCCUCGAGCAA [C12U U16C G28A]: the nonsense suppression came out at 0.295.

For CUCUCGGUAGCUAAGUUGGUUUAACGCGCAAGACUUUAAUUUAUCACUACGAAAUCGUGAGAUCGGGCGUUCGACUCGCCCCGGGGAGAUUUUUUCCUCGAGCAA [C12U G25C U57G C83G], the nonsense suppression is at most 0.026.

CUCUCGGUAGCCCAGUUGGUUUAAGGCGCAAGACUUUAAUUUAUCACUACGAAGUCUUGAGAUCGGGCGUUCCACUCGCCCCCGGGAGAUUUUUUCCUCGAGCAA [A13C A54G G73C]: the nonsense suppression was at most 0.026.

For the variant CUCUCGGUAGCCCUGUUGGUUUAAGGCGCAAGACUUUAAUUUAUCACUACGAAAUCUUGAGAUCGGGCGUUCGACUCGCCCCCGGGAGAUUUUUUCCUCGAGCAA [A13C A14U], the nonsense suppression is 0.206.

Take CUCUCGGUAGCUAAGUUGGUUGAAGGCGCAAGACUUUAAUUUAUCACUACGAAAUCUUGAGAUCGGGCGUUCGACUCGCCCCCGGGAGAUUUUUUCCUCGAGCAA [C12U U22G]: the nonsense suppression stood at 0.745.

Turning to CUCUCGGUAGCCCAGUUGGUUUAAGGCGCUAGACUUUAAUUUAUCACUACGAAAUCUUGAGAUCGGGCGUUCGACUCGCCCCCGAGAGAUUUUUUCCUCGAGCAA [A13C A30U G85A], the nonsense suppression was found to be 0.157.

As to CUCUCGGUAGCUAAGUUGGUAUAAGGCGCAGGACUUUAAUUUAUCACUACGAAAUCUUGAGAUCGGGCGUUCGACUCGCCCCCGGGAGAUUUUUUCCUCGAGCAA [C12U U21A A31G], the nonsense suppression stood at 0.214.

For CUCUCGGUAGCUAAGUUGGUUUAAGGCGCAAGACUUUAAUUUAUCACUACGAAAUCUUGAGAUCGGGCGAUCGACUCGCCCCCGGGAGAUUUUUUCCUCGAGCAA [C12U U70A], the nonsense suppression amounted to 0.048.
